pEC50, pIC50: −log10 of the molar value. ≈ marks a conversion by molar mass, not a printed value.
Tests used:
[1] = tested on: Mycolicibacterium smegmatis; assay: Antibiofilm activity against Mycobacterium smegmatis mc2 155 ATCC 700084 assessed as dispersion of preformed biofilms measured after 24 hrs by crystal violet reporter assay; format: functional, organism-based; settings: MC2 155 ATCC 700084, 24 h
How it was run: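 Cultures (48 h) diluted to 0.01 in M9 minimal salts with glucose, MgSO4 and CaCl2 in PVC plates. Biofilm grown stationary at 37 °C for 48 h, washed, then fresh medium with compound added for 24 h at 37 °C. Stained with 0.1% crystal violet 30 min, solubilised in 95% ethanol, OD540 read. Media blanks subtracted. Dispersion calculated against untreated biofilm wells. At least three repeats.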

[2] = tested on: Mycolicibacterium smegmatis; assay: Antibiofilm activity against Mycobacterium smegmatis mc2 155 ATCC 700084 assessed as inhibition of biofilm formation measured after 24 hrs by crystal violet reporter assay; format: functional, organism-based; settings: MC2 155 ATCC 700084, 24 h
[3] = tested on: Mycolicibacterium smegmatis; assay: Potentiation of Oxacillin-induced antibacterial activity against Mycobacterium smegmatis mc2 155 ATCC 700084 assessed as Oxacillin MIC at 60 uM incubated for 48 hrs by alamarblue dye based broth microdilution method (Rvb =512 ug/ml); format: functional
How it was run: (§1)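 Inoculum from 48 h cultures set to 5 x 10^5 CFU/mL in 7H9 + ADC and pre-dosed with compound from DMSO stock at fixed concentration. β-lactam two-fold serially diluted from top concentration, with an antibiotic-only control series. Stationary 37 °C for 48 h, then alamarBlue for 8 h. MIC is the lowest blue (non-viable) well. Fold reduction is relative to the antibiotic-only MIC. Duplicates, at least two repeats.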

[4] = tested on: Mycolicibacterium smegmatis; assay: Potentiation of oxacillin-induced antibacterial activity against Mycobacterium smegmatis mc2 155 ATCC 700084 assessed as fold reduction in oxacillin MIC at 60 uM incubated for 48 hrs by alamarblue dye based broth microdilution method; format: functional; how it was run: as §1
[5] = tested on: Mycolicibacterium smegmatis; assay: Potentiation of Cefotaxime-induced antibacterial activity against Mycobacterium smegmatis mc2 155 ATCC 700084 assessed as Cefotaxime MIC at 60 uM incubated for 48 hrs by alamarblue dye based broth microdilution method (reference value: 128 ug/ml); format: functional; how it was run: as §1
[6] = tested on: Mycolicibacterium smegmatis; assay: Potentiation of Ceftazidime-induced antibacterial activity against Mycobacterium smegmatis mc2 155 ATCC 700084 assessed as Ceftazidime MIC at 60 uM incubated for 48 hrs by alamarblue dye based broth microdilution method (reference value: 512 ug/ml); format: functional; how it was run: as §1
[7] = tested on: Mycolicibacterium smegmatis; assay: Potentiation of Ceftazidime-induced antibacterial activity against Mycobacterium smegmatis mc2 155 ATCC 700084 assessed as fold reduction in Ceftazidime MIC at 60 uM incubated for 48 hrs by alamarblue dye based broth microdilution method; format: functional; how it was run: as §1
[8] = tested on: Mycolicibacterium smegmatis; assay: Antibacterial activity against Mycobacterium smegmatis mc2 155 ATCC 700084 assessed as inhibition of bacterial growth incubated for 48 hrs by alamarblue dye based broth microdilution method; format: functional
How it was run: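 Inoculum from 48 h cultures set to 5 x 10^5 CFU/mL in 7H9 + ADC. Compound in DMSO two-fold serially diluted from 200 µM top concentration. Stationary 37 °C for 48 h, then alamarBlue for 8 h at 37 °C. MIC is the lowest concentration with no viable bacteria (blue, not pink). Duplicate wells, at least two independent repeats.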

[9] = tested on: Mycolicibacterium smegmatis; assay: Potentiation of Cefoxitin-induced antibacterial activity against Mycobacterium smegmatis mc2 155 ATCC 700084 assessed as fold reduction in Cefoxitin MIC at 60 uM incubated for 48 hrs by alamarblue dye based broth microdilution method; format: functional; how it was run: as §1
[10] = tested on: Mycolicibacterium smegmatis; assay: Potentiation of Cefotaxime-induced antibacterial activity against Mycobacterium smegmatis mc2 155 ATCC 700084 assessed as fold reduction in Cefotaxime MIC at 60 uM incubated for 48 hrs by alamarblue dye based broth microdilution method; format: functional; how it was run: as §1
[11] = tested on: Mycolicibacterium smegmatis; assay: Potentiation of Ampicillin-induced antibacterial activity against Mycobacterium smegmatis mc2 155 ATCC 700084 assessed as Ampicillin MIC at 60 uM incubated for 48 hrs by alamarblue dye based broth microdilution method (reference value: 128 ug/ml); format: functional; how it was run: as §1
[12] = tested on: Mycolicibacterium smegmatis; assay: Potentiation of Cefoxitin-induced antibacterial activity against Mycobacterium smegmatis mc2 155 ATCC 700084 assessed as Cefoxitin MIC at 60 uM incubated for 48 hrs by alamarblue dye based broth microdilution method (reference value: 16 ug/ml); format: functional; how it was run: as §1
[13] = tested on: Mycolicibacterium smegmatis; assay: Potentiation of Ampicillin-induced antibacterial activity against Mycobacterium smegmatis mc2 155 ATCC 700084 assessed as fold reduction in Ampicillin MIC at 60 uM incubated for 48 hrs by alamarblue dye based broth microdilution method; format: functional; how it was run: as §1
[14] = Hemolytic activity in sheep RBC assessed as hemolysis at 200 uM measured after 1 hr by UV spectrometer analysis; format: ADME, cell-based, Ovis aries, Erythrocyte; settings: sheep red blood cells (erythrocytes), read-out: Activity
How it was run: (§2)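 Mechanically defibrinated sheep blood was centrifuged, and the cells were washed and resuspended in PBS three times, then diluted 10-fold. Compound was added from DMSO stock. Controls were 1% Triton X (100% lysis) and PBS (zero lysis). Samples were incubated 1 h at 37 °C with shaking at 200 rpm, then centrifuged. Supernatant was diluted 40-fold in distilled water and read at A540. Run in duplicate, repeated at least twice.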

[15] = Hemolytic activity in sheep RBC assessed as hemolysis at 500 uM measured after 1 hr by UV spectrometer analysis; format: ADME, cell-based, Ovis aries, Erythrocyte; settings: sheep red blood cells (erythrocytes), read-out: Activity; how it was run: as §2

Nc1nccc(-c2c[nH]c3cccc(Br)c23)n1
pEC50 [1]: < 4.30
pIC50 [2]: < 4.30

Nc1nccc(-c2c[nH]c3c(Br)cccc23)n1
pEC50 [1]: < 4.30
pIC50 [2]: 4.59

Nc1nccc(-c2c[nH]c3ccc(Cl)cc23)n1
pEC50 [1]: < 4.30
pIC50 [2]: 4.74

Nc1nccc(-c2c[nH]c3ccc(F)cc23)n1
pEC50 [1]: < 4.30
pIC50 [2]: 4.80

Nc1nccc(-c2c[nH]c3cc(Cl)ccc23)n1
pEC50 [1]: < 4.30
pIC50 [2]: 4.58

CCCn1cc(-c2ccnc(N)n2)c2cc(Br)ccc21
pEC50 [1]: < 4.30
pIC50 [2]: 4.82

CCCn1cc(-c2ccnc(N)n2)c2ccc(I)cc21
pEC50 [1]: < 4.30
pIC50 [2]: < 4.30

CCCCn1cc(-c2ccnc(N)n2)c2cc(Br)ccc21
pEC50 [1]: < 4.30
pIC50 [2]: 4.64

Nc1nccc(-c2c[nH]c3cc(F)ccc23)n1
pEC50 [1]: < 4.30
pIC50 [2]: 4.67

CC(C)Cn1cc(-c2ccnc(N)n2)c2ccc(Br)cc21
pEC50 [1]: < 4.30
pIC50 [2]: 4.30

CNc1nccc(-c2c[nH]c3ccc(Br)cc23)n1
MIC [3]: 256 µg/mL
fold change (FC) [4]: 2
MIC [5]: 64 µg/mL
MIC [6]: 512 µg/mL
fold change (FC) [7]: 0
MIC [8]: ≥ 200 µM
pEC50 [1]: 4.35
fold change (FC) [9]: 0
fold change (FC) [10]: 2
MIC [11]: 64 µg/mL
pIC50 [2]: 4.59
MIC [12]: 16 µg/mL
fold change (FC) [13]: 2

CCn1cc(-c2ccnc(N)n2)c2cc(Br)ccc21
pEC50 [1]: < 4.30
pIC50 [2]: 4.43

Nc1nccc(-c2c[nH]c3ccc(I)cc23)n1
MIC [3]: 512 µg/mL
fold change (FC) [4]: 0
MIC [5]: 64 µg/mL
MIC [6]: 512 µg/mL
fold change (FC) [7]: 0
MIC [8]: ≥ 200 µM
pEC50 [1]: 4.55
fold change (FC) [9]: 0
fold change (FC) [10]: 2
MIC [11]: 128 µg/mL
pIC50 [2]: 4.88
MIC [12]: 16 µg/mL
fold change (FC) [13]: 0

Cn1cc(-c2ccnc(N)n2)c2cc(Br)ccc21
MIC [3]: 256 µg/mL
fold change (FC) [4]: 2
MIC [5]: 16 µg/mL
MIC [6]: 64 µg/mL
fold change (FC) [7]: 8
MIC [8]: ≥ 200 µM
pEC50 [1]: < 4.30
fold change (FC) [9]: 2
fold change (FC) [10]: 8
MIC [11]: 32 µg/mL
pIC50 [2]: 4.56
MIC [12]: 8 µg/mL
fold change (FC) [13]: 4

CCn1cc(-c2ccnc(N)n2)c2ccc(Br)cc21
pEC50 [1]: < 4.30
pIC50 [2]: 4.41

CCNc1nccc(-c2c[nH]c3ccc(Br)cc23)n1
MIC [3]: 512 µg/mL
fold change (FC) [4]: 0
MIC [5]: 128 µg/mL
MIC [6]: 512 µg/mL
fold change (FC) [7]: 0
MIC [8]: ≥ 200 µM
pEC50 [1]: 4.41
fold change (FC) [9]: 0
fold change (FC) [10]: 0
MIC [11]: 64 µg/mL
pIC50 [2]: 4.85
MIC [12]: 16 µg/mL
fold change (FC) [13]: 2

CCCn1cc(-c2ccnc(N)n2)c2ccc(Br)cc21
pEC50 [1]: < 4.30
pIC50 [2]: 4.46

Cc1ccc2[nH]cc(-c3ccnc(N)n3)c2c1
pEC50 [1]: < 4.30
pIC50 [2]: 4.80

Cn1cc(-c2ccnc(N)n2)c2ccc(Br)cc21
pEC50 [1]: < 4.30
pIC50 [2]: 4.57

CC(C)Cn1cc(-c2ccnc(N)n2)c2cc(Br)ccc21
pEC50 [1]: < 4.30
pIC50 [2]: 4.83

Nc1nc(-c2c[nH]c3ccc(Br)cc23)c[nH]1
MIC [8]: 100 µM (≈ 27.7 µg/mL)
pEC50 [1]: < 4.30
pIC50 [2]: 5.02

CN(C)c1nccc(-c2c[nH]c3ccc(Br)cc23)n1
MIC [3]: 512 µg/mL
fold change (FC) [4]: 0
MIC [5]: 128 µg/mL
MIC [6]: 512 µg/mL
fold change (FC) [7]: 0
MIC [8]: ≥ 200 µM
pEC50 [1]: 4.45
fold change (FC) [9]: 0
fold change (FC) [10]: 0
MIC [11]: 64 µg/mL
pIC50 [2]: 4.84
MIC [12]: 16 µg/mL
fold change (FC) [13]: 2

Nc1nccc(-c2c[nH]c3cc(I)ccc23)n1
MIC [3]: 512 µg/mL
fold change (FC) [4]: 0
MIC [5]: 128 µg/mL
MIC [6]: 512 µg/mL
fold change (FC) [7]: 0
MIC [8]: ≥ 200 µM
pEC50 [1]: 4.53
fold change (FC) [9]: 0
fold change (FC) [10]: 0
MIC [11]: 128 µg/mL
pIC50 [2]: 4.88
MIC [12]: 16 µg/mL
fold change (FC) [13]: 0

CCCCn1cc(-c2ccnc(N)n2)c2ccc(Br)cc21
hemolysis at 1 h, 200 µM [14]: 56%
hemolysis at 1 h, 500 µM [15]: 73%
pEC50 [1]: < 4.30
pIC50 [2]: < 4.30

CCCCCn1cc(-c2ccnc(N)n2)c2cc(Br)ccc21
pEC50 [1]: < 4.30
pIC50 [2]: < 4.30

Nc1nccc(-c2cn(Cc3ccccc3)c3cc(Br)ccc23)n1
pEC50 [1]: < 4.30
pIC50 [2]: 4.56

Nc1ncc(-c2c[nH]c3ccc(Cl)cc23)[nH]1
pEC50 [1]: < 4.30
pIC50 [2]: 4.80

Nc1ncc(-c2c[nH]c3cc(Cl)ccc23)[nH]1
pEC50 [1]: 4.47
pIC50 [2]: 4.99

Nc1ncc(-c2c[nH]c3ccc(F)cc23)[nH]1
pEC50 [1]: < 4.30
pIC50 [2]: 4.40

Nc1nccc(-c2c[nH]c3ccccc23)n1
pEC50 [1]: < 4.30
pIC50 [2]: 4.53

Nc1nccc(-c2c[nH]c3ccc(Br)cc23)n1 [MERIDIANIN C]
pEC50 [1]: < 4.30
pIC50 [2]: 4.64

Nc1nccc(-c2c[nH]c3cc(Br)ccc23)n1 [MERIDIANIN D]
hemolysis at 1 h, 200 µM [14]: 8%
hemolysis at 1 h, 500 µM [15]: 13%
fold change (FC) [4]: 0
fold change (FC) [7]: 0
MIC [8]: 200 µM (≈ 57.8 µg/mL)
pEC50 [1]: 4.29
fold change (FC) [9]: 0
fold change (FC) [10]: 0
pIC50 [2]: 4.67
fold change (FC) [13]: 0

Source: ChEMBL document CHEMBL4699393, “Meridianin D analogues possess antibiofilm activity against Mycobacterium smegmatis” (RSC Med Chem, 2020)
